Reference: ChEMBL document CHEMBL1143230, “5-Substituted 2-aminothiophenes as A1 adenosine receptor allosteric enhancers” (Bioorg Med Chem, 2008)

Columns and labels:
Details in all cases: CHO-K1
[1] = target: T1, Adenosine receptor A1 (Homo sapiens) (UniProt P30542); assay: Activity at human adenosine A1 receptor expressed in CHOK1 cells assessed as agonist-receptor ternary complex remaining by […] after 10 mins; type: functional, cell-based; parameters: concentration or dose not given beside the values
T1 sequence (whole entry): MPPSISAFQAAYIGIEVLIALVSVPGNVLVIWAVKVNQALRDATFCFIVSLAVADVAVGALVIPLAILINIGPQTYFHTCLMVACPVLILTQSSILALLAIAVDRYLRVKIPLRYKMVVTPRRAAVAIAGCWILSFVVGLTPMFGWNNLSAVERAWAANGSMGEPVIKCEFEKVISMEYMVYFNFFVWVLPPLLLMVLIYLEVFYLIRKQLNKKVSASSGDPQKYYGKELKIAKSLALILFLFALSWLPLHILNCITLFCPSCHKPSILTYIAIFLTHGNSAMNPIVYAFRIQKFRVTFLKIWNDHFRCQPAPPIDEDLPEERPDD
Summary of the method: (§1)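 Membranes from CHO-K1 cells stably expressing hA1AR, 10 ug protein. Phase 2: vehicle or enhancer for 30 min. Phase 3: 100 uM BW-1433 plus 25 uM GTPgammaS for 10 min. Score = % specific binding remaining. ED50 and maximal score from hyperbolic fit over 0.1–50 uM, N = 2–3.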

[2] = target: T1, Adenosine receptor A1 (Homo sapiens); assay: Displacement of [3H]CPX from human adenosine A1 receptor expressed in CHOK1 cells at 10 uM relative to control; type: cell-based
Summary of the method: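 Membranes from CHO-K1 cells expressing human A1 receptor, resuspended at 400 ug/mL in HE buffer with 1 U/mL adenosine deaminase. Incubated with [3H]CPX (2 nM in the added buffer) and 10 uM enhancer (final) for 90 min at room temperature. Non-specific binding defined with 100 uM NECA. Filtration, scintillation counting, triplicate, expressed as % inhibition versus control binding.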

[3] = target: T1, Adenosine receptor A1 (Homo sapiens); assay: Activity at human adenosine A1 receptor expressed in CHOK1 cells assessed as agonist-receptor ternary complex remaining by […]; type: functional, cell-based; summary of the method: as §1

Compound | Activity [1] [%] | inhibition [2] [%] | ED50 [3] [µM]
CCOC(=O)c1c(N)sc(-c2cccc(C(C)=O)c2)c1-c1cccc(C(F)(F)F)c1 | 14.4 | 68.9 | > 10
Nc1scc(-c2cccc(C(F)(F)F)c2)c1C(=O)c1ccccc1 | 76.8 | 61.1 | 15.8
CCOC(=O)c1c(N)sc(-c2ccc(Cl)cc2)c1-c1cccc(C(F)(F)F)c1 | 57 | 58.4 | 6.6
Nc1sc(-c2ccc(Cl)cc2)c(-c2cccc(C(F)(F)F)c2)c1C(=O)c1ccccc1 | 22.5 | 59.1 | > 10
CC(=O)c1ccc(-c2sc(N)c(C(=O)c3ccccc3)c2-c2cccc(C(F)(F)F)c2)cc1 | 4.8 | 25.6 | > 10
CCOC(=O)c1c(-c2cccc(C(F)(F)F)c2)csc1N | 7.8 | 93 | 9.4
CCOC(=O)c1c(N)sc(-c2ccccc2)c1-c1cccc(C(F)(F)F)c1 | 13.2 | 83.6 | > 10
CC(=O)c1cccc(-c2sc(N)c(C(=O)c3ccccc3)c2-c2cccc(C(F)(F)F)c2)c1 | 18.5 | 33.1 | > 10
CCOC(=O)c1c(N)sc(-c2ccc(-c3ccncc3)cc2)c1-c1cccc(C(F)(F)F)c1 | 0 | 91 | > 10
CCOC(=O)c1c(N)sc(-c2ccc([N+](=O)[O-])cc2)c1-c1cccc(C(F)(F)F)c1 | 10.3 | 71.4 | > 10
CCOC(=O)c1c(N)sc(-c2ccc(C(F)(F)F)cc2)c1-c1cccc(C(F)(F)F)c1 | 14.8 | 48.5 | > 10
COc1ccc(-c2sc(N)c(C(=O)c3ccccc3)c2-c2cccc(C(F)(F)F)c2)cc1 | 7.4 | 65.2 | > 10

Other lines, results leading:

Activity [1] [%] | inhibition [2] [%] | ED50 [3] [µM] | Compound
53.5 | 47.5 | > 10 | Nc1sc(Br)c(-c2cccc(C(F)(F)F)c2)c1C(=O)c1ccccc1
23.7 | 34.8 | > 10 | Nc1sc(-c2ccc([N+](=O)[O-])cc2)c(-c2cccc(C(F)(F)F)c2)c1C(=O)c1ccccc1
18.1 | 82.4 | 2.3 | Nc1sc(-c2ccccc2)c(-c2cccc(C(F)(F)F)c2)c1C(=O)c1ccccc1
17.5 | 81.5 | > 10 | CCOC(=O)c1c(N)sc(-c2ccc(OC)cc2)c1-c1cccc(C(F)(F)F)c1
22.2 | 87.1 | > 10 | Nc1sc(Cl)c(-c2cccc(C(F)(F)F)c2)c1C(=O)c1ccccc1
28.5 | 64.6 | > 10 | CCOC(=O)c1c(N)sc(-c2ccc(C(C)=O)cc2)c1-c1cccc(C(F)(F)F)c1
